# Assay results reported in article PMC7024744 (Journal of Pesticide Science, 2020).
# What was measured:
# B. cinerea = test: fungicidal activity in vitro, mycelium growth rate method; type: cell-based; settings: Botrytis cinerea, read-out: Antifungal activity in vitro, inhibition, B. cinerea
# Summary of the method: (§1)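 Mycelium growth rate method. Test compounds were dissolved in acetone as a 100 mg/L stock and tested at 50 mg/L. Boscalid served as positive control and acetone as negative control. Plates were incubated at 25°C. Inhibition (%) was calculated from the average mycelial diameter (mm) with compound versus the negative-control diameter.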
# V. mali = test: as above; type: cell-based; settings: Cytospora mali, read-out: Antifungal activity in vitro, inhibition, V. mali
# Summary of the method: as §1
# porcine SDH = porcine SDH (Sus scrofa, UniProt A5GZW8+D0VWV4+Q007T0+Q0QF01); test: SDH enzymatic inhibition assay; type: biochemical, swine
# Summary of the method: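 Porcine SDH quantified by double-antibody sandwich ELISA. Plates were coated with purified porcine SDH antibody, then monoclonal antibody and HRP-labelled SDH antibody were added. After washing, TMB substrate was added, followed by acid. OD was read at 450 nm. SDH activity concentration was taken from a standard curve of standard-substance concentration against OD and corrected for sample dilution.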
# porcine SDH, sequence (Q0QF01 43-664): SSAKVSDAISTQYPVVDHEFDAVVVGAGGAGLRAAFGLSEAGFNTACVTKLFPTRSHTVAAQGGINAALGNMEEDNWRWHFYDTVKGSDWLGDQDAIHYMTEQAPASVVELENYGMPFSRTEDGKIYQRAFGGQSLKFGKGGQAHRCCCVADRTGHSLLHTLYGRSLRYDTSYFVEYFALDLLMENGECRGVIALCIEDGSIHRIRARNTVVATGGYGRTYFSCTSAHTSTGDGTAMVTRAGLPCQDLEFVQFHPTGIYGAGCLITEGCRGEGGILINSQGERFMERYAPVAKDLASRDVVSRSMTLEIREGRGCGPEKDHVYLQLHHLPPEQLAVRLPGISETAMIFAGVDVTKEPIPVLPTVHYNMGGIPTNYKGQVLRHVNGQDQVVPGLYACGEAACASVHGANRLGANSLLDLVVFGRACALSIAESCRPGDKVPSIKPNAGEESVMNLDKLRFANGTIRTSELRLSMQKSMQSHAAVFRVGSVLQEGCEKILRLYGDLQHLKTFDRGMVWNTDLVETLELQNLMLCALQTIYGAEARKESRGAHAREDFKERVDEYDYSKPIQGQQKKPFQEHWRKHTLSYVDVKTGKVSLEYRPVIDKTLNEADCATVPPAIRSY
# porcine SDH, sequence (Q007T0 29-280): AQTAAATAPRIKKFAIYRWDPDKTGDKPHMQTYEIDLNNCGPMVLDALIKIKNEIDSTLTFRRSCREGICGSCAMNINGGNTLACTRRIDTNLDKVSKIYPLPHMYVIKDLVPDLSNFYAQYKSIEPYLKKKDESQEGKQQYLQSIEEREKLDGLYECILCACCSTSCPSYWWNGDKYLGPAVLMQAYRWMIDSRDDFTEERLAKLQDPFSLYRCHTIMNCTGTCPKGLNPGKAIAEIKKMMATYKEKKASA
# porcine SDH, sequence (D0VWV4 30-169): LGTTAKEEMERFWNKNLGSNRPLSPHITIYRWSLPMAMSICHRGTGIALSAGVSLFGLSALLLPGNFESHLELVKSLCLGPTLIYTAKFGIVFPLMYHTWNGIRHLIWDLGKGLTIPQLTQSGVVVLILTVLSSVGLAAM
# porcine SDH, sequence (A5GZW8 37-159): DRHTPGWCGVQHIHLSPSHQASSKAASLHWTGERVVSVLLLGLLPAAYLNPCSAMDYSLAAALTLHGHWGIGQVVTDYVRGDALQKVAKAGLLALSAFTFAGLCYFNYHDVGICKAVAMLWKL
smiles,measurement,setting,value
O=C(Nc1ccccc1-c1ccc(Cl)cc1)c1cccnc1Cl [Boscalid],inhibition at 50 µg/mL,B. cinerea,100%
same,inhibition at 50 µg/mL,V. mali,100%
same,IC50,porcine SDH,1670 nM
same,inhibition at 0.5 µM,"porcine SDH; read-out: SDH enzymatic inhibition, Inhibition (%) 0.5 µM",21.6%
same,inhibition at 1 µM,"porcine SDH; read-out: SDH enzymatic inhibition, Inhibition (%) 1 µM",43.3%
same,inhibition at 2 µM,"porcine SDH; read-out: SDH enzymatic inhibition, Inhibition (%) 2 µM",53.6%
same,inhibition at 8 µM,"porcine SDH; read-out: SDH enzymatic inhibition, Inhibition (%) 8 µM",81%
